Results taken from ChEMBL document CHEMBL4725350, “2-Oxaadamant-1-yl Ureas as Soluble Epoxide Hydrolase Inhibitors: In Vivo Evaluation in a Murine Model of Acute Pancreatitis” (J Med Chem, 2020).
Values after ≈ are worked out from the molar mass of the structure shown. Active and inactive are the calls of the source. The calls are words filed in the database; no cut-off is given here.

Tests used:
physchem = conditions: 1% DMSO/99% PBS buffer solution
AR-42J cell line [1] = experiment: Protection against cerulein-induced pancreatic damage in rat AR42J cells assessed as reduction in TRB3 mRNA level at 60 uM preincubated for 1 hr followed by cerulein addition and measured after 8 hrs by Trisure-reagent based RT-PCR analysis; type: functional, cell-based; conditions: time 9.0 hrs
How it was run: (§1)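 Rat pancreatic acinar AR42J cells are exposed to 10 nM cerulein with or without inhibitor co-incubation at 60 μM. IL-6, TNF-α, CHOP and TRB3 mRNA levels are measured and compared with control and cerulein-only cells. Mean ± SEM, n = 5 per group.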

[2] = Stability in human liver microsomes assessed as parent compound remaining measured after 60 mins in presence of NADPH by LC-MS/MS analysis; type: ADME, Microsome; conditions: read-out: Stabilty
How it was run: (§2)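 Compound is incubated at 37 °C with human, mouse or rat liver microsomes in 50 mM phosphate buffer pH 7.4. […] Samples at 0–60 min are quenched into acetonitrile; percent parent remaining at 60 min is reported. Testosterone is the positive control.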

[3] = molecular target: Voltage-gated inwardly rectifying potassium channel KCNH2 (Homo sapiens, UniProt Q12809); experiment: Inhibition of human ERG at 10 uM
Sequence of Voltage-gated inwardly rectifying potassium channel KCNH2 (Q12809 whole entry): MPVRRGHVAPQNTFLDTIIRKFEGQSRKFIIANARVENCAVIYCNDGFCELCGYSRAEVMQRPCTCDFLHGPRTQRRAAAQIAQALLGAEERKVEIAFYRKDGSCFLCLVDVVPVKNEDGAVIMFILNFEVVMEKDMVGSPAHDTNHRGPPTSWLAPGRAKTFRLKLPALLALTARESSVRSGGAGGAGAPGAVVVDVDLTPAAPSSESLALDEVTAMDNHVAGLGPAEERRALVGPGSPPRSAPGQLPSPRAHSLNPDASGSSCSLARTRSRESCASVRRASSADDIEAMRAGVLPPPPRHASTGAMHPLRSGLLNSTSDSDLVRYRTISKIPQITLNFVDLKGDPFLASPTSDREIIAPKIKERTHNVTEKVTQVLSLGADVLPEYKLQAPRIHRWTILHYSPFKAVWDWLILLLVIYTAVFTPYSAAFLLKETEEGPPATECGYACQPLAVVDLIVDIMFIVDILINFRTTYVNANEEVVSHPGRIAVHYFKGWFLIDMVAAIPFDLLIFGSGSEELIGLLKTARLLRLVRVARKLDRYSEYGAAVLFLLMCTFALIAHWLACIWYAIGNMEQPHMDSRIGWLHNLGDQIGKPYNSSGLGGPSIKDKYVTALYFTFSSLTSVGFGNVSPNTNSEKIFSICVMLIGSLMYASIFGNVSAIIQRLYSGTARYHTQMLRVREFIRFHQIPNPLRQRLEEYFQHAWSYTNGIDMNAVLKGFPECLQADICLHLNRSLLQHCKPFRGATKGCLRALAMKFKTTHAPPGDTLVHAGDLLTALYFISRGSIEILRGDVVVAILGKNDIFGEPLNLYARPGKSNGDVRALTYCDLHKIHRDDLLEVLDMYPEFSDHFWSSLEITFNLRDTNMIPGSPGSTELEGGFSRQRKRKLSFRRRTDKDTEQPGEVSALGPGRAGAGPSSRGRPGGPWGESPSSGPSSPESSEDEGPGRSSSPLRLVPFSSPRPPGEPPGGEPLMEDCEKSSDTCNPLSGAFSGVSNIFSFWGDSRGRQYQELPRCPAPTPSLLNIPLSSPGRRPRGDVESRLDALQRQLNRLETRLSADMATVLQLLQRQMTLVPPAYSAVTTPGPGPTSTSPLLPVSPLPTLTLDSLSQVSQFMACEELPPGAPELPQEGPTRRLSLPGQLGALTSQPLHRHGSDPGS

[4] = Stability in mouse liver microsomes assessed as parent compound remaining measured after 60 mins in presence of NADPH by LC-MS/MS analysis; type: ADME, Microsome; conditions: read-out: Stabilty
How it was run: as §2

[5] = molecular target: T1, Bifunctional epoxide hydrolase 2 (Rattus norvegicus, UniProt P80299); experiment: Inhibition of recombinant rat soluble epoxide hydrolase using CMNPC as substrate preincubated for 5 mins followed by substrate addition and measured at 30 secs interval for 10 mins by fluorescence assay
T1 sequence (P80299 whole entry): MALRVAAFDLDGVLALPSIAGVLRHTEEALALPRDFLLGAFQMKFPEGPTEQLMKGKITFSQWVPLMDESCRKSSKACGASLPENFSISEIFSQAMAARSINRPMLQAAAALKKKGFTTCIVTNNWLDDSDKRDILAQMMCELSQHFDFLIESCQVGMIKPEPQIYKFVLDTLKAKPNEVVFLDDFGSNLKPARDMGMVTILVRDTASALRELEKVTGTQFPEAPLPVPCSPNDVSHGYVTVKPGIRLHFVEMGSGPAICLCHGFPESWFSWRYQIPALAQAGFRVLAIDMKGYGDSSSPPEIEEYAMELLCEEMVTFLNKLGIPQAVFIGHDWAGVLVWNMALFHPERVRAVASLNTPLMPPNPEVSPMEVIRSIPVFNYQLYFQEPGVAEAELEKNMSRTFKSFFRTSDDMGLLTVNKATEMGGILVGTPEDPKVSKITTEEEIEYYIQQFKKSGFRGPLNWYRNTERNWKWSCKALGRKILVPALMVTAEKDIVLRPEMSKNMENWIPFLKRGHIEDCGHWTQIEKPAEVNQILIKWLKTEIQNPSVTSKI
How it was run: (§3)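 Purified recombinant enzyme was preincubated with inhibitor (0.4–100,000 nM final) for 5 min at 30 °C in 100 mM sodium phosphate, pH 7.4, with 0.1 mg/mL BSA and 1% DMSO. CMNPC was added at 5 μM final. 6-Methoxynaphthaldehyde fluorescence (ex 330/em 465 nm) was read every 30 s for 10 min. IC50 values are averages of three replicates.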

[6] = Stability in rat liver microsomes assessed as parent compound remaining measured after 60 mins in presence of NADPH by LC-MS/MS analysis; type: ADME, Microsome; conditions: read-out: Stabilty
How it was run: as §2

AR-42J cell line [7] = experiment: Protection against cerulein-induced pancreatic damage in rat AR42J cells assessed as reduction in IL-6 mRNA level at 60 uM preincubated for 1 hr followed by cerulein addition and measured after 8 hrs by Trisure-reagent based RT-PCR analysis; type: functional, cell-based; conditions: time 9.0 hrs
How it was run: as §1

AR-42J cell line [8] = experiment: Protection against cerulein-induced pancreatic damage in rat AR42J cells assessed as reduction in TNF-alpha mRNA level at 60 uM preincubated for 1 hr followed by cerulein addition and measured after 8 hrs by Trisure-reagent based RT-PCR analysis; type: functional, cell-based; conditions: time 9.0 hrs
How it was run: as §1

[9] = Cytotoxicity against human PBMC assessed as reduction in cell viability measured after 72 hrs by ATPlite assay; conditions: read-out: LC50 (the source's name)
[10] = molecular target: T2, Bifunctional epoxide hydrolase 2 (Mus musculus, UniProt P34914); experiment: Inhibition of recombinant mouse soluble epoxide hydrolase using CMNPC as substrate preincubated for 5 mins followed by substrate addition and measured at 30 secs interval for 10 mins by fluorescence assay
T2 sequence (P34914 whole entry): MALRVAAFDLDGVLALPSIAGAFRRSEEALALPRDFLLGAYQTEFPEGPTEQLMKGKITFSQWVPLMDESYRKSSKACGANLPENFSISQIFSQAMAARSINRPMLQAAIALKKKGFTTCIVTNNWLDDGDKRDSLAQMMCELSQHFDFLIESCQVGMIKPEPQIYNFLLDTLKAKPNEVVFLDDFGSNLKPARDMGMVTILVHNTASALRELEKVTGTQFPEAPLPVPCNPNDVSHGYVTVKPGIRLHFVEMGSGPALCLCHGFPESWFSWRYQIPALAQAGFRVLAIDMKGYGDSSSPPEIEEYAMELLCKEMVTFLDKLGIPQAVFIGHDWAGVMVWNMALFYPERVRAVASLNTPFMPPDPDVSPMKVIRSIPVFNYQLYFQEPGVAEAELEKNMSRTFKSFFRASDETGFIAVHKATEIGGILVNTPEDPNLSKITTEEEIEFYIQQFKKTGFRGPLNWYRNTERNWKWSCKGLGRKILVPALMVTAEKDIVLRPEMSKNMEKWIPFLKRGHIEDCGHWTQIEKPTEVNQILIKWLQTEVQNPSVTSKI
How it was run: as §3

AR-42J cell line [11] = experiment: Protection against cerulein-induced pancreatic damage in rat AR42J cells assessed as reduction in CHOP mRNA level at 60 uM preincubated for 1 hr followed by cerulein addition and measured after 8 hrs by Trisure-reagent based RT-PCR analysis; type: functional, cell-based; conditions: time 9.0 hrs
How it was run: as §1

[12] = Apparent permeability across apical to basolateral side in human Caco-2 cells at 10 uM measured after 2 hrs by LC-MS/MS analysis; conditions: caco-2, 2 h
THLE-2 = experiment: Cytotoxicity against human THLE-2 cells assessed as reduction in cell viability measured after 72 hrs by ATPlite assay; type: cell-based; conditions: thle-2, 72 h, read-out: LC50 (the source's name)
How it was run: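 THLE-2 cells were grown in BEGM with 0.7 μg/mL phosphoethanolamine, 0.5 ng/mL EGF and 10% FBS, plated at 10,000 cells/well and left to adhere for 24 h. Cells were exposed to 0–100 μM final (1% DMSO) for 72 h at 37 °C, 5% CO2.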

[13] = Cmax in CD-1 mouse at 1 mg/kg, ip measured up to 24 hrs by LC-MS analysis; type: ADME, organism-based; parameters: route intraperitoneal, dose 1 mg/kg, time <=24; conditions: in vivo
How it was run: (§4)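 Single dose, 1 mg/kg, given to mice intravenously or intraperitoneally. Parameters are taken from the plasma concentration–time profile: T1/2, Tmax, Cmax, C0 (iv only), AUClast, AUCINF_obs, Vz and Cl. Bioavailability is derived from ip versus iv exposure.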

[14] = Tmax in CD-1 mouse at 1 mg/kg, ip measured up to 24 hrs by LC-MS analysis; type: ADME, organism-based; conditions: in vivo
How it was run: as §4

[15] = Initial plasma concentration in CD-1 mouse at 1 mg/kg, iv measured up to 24 hrs by LC-MS analysis; type: ADME, organism-based; conditions: in vivo
How it was run: as §4

| Structure (SMILES) | solubility kinetic at 2 h (physchem) [µM] | Activity (AR-42J cell line [1]) | remaining at 1 h [2] [%] | inhibition (INH) [3] | remaining at 1 h [4] [%] | IC50 [5] [nM] | remaining at 1 h [6] [%] | Activity (AR-42J cell line [7]) | Activity (AR-42J cell line [8]) | CC50 [9] [nM] | IC50 [10] [nM] | Activity (AR-42J cell line [11]) | Papp [12] [×10⁻⁶ cm/s] | CC50 (THLE-2) [nM] | Cmax [13] [ng/mL] | Tmax [14] [min] | C0 [15] [ng/mL] |
| --- | --- | --- | --- | --- | --- | --- | --- | --- | --- | --- | --- | --- | --- | --- | --- | --- | --- |
| CC(=O)N1CCC(NC(=O)NC23CC4CC(CC(C4)O2)C3)CC1 | 59 (≈ 19 µg/mL) | Active | 88.8 | Not Active | 80.5 | 3.3 | 85.1 | Active | Active | > 20000 | 92.3 | Active | 2.24 | > 100000 |  |  |  |
| CC(C)S(=O)(=O)N1CCC(NC(=O)NC23CC4CC(CC(C4)O2)C3)CC1 | 34 (≈ 13.1 µg/mL) | Active | 72.7 | Not Active | 63.9 | 1.9 | 63.9 | Active | Active | > 20000 | 79.1 | Active |  | > 100000 | 117.33 | 9.6 | 236.23 |
